≈ marks a conversion by molar mass, not a printed value.
Experiments:
[1] = Terminal half-life in Wistar rat at 10 mg/kg, iv by LC-MS/MS analysis; format: ADME, organism-based; details: in vivo, read-out: beta t1/2 (converted)
Summary of the method: (§1)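 Rats dosed iv at 10 mg/kg or 1 mg/kg. Dose-normalized AUC (μg·h/(mL·dose)) and its unbound counterpart derived via fraction unbound. Clearance, unbound clearance, Vdss and half-life also derived.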

[2] = tested on: Enterobacter cloacae; assay: Antibacterial activity against fluoroquinolone/carbapenem-resistant Enterobacter cloacae by CLSI broth microdilution method; format: functional
[3] = Inhibition of wild-type Acinetobacter baumannii DNA gyrase supercoiling activity using relaxed pBR322 DNA as substrate by ethidium bromide based agarose gel electrophoresis
[4] = tested on: Enterococcus faecium; assay: Antibacterial activity against multi-drug resistant Enterococcus faecium by CLSI broth microdilution method; format: functional
[5] = Fraction unbound in Wistar rat plasma at 10 mg/kg, iv by rapid equilibrium dialysis; format: ADME, organism-based; summary of the method: as §1
[6] = target: Voltage-gated inwardly rectifying potassium channel KCNH2 (Homo sapiens, UniProt Q12809); assay: (§2) Inhibition of human ERG assessed as reduction of K+ current
[7] = target: T1, hERG (KCNH2) (Homo sapiens, UniProt Q12809); assay: as §2; details: human
[8] = tested on: Streptococcus agalactiae; assay: Antibacterial activity against Streptococcus agalactiae by CLSI broth microdilution method; format: functional
[9] = Fraction unbound in Dunkin-Hartley guinea pig plasma administered as iv at 3 mg/kg for first 20 mins of infusion followed by 10 mg/kg for second 20 mins of infusion followed by 30 mg/kg for third 20 mins of infusion by rapid equilibrium dialysis; format: ADME, organism-based, Cavia porcellus
[10] = Half-life in dog at 1 mg/kg, iv by LC-MS/MS analysis; format: ADME, organism-based, Canis lupus familiaris; details: in vivo
Summary of the method: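 Dogs given 1 mg/kg iv. Clearance (mL/min/kg) and half-life (h) derived from plasma profiles.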

[11] = tested on: Staphylococcus aureus; assay: Antibacterial activity against Staphylococcus aureus ATCC 29213 by CLSI broth microdilution method; format: functional
[12] = tested on: Escherichia coli; assay: Antibacterial activity against Escherichia coli by CLSI broth microdilution method; format: functional
[13] = Lipophilicity, log D of the compound at pH 7.4; format: physicochemical; details: buffer
[14] = Volume of distribution at steady state in Wistar rat at 10 mg/kg, iv by LC-MS/MS analysis; format: ADME, organism-based; details: in vivo, read-out: Vdss
Summary of the method: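 Rats received a single intravenous dose of 10 or 1 mg/kg depending on the compound. Clearance, unbound clearance, Vdss, terminal half-life and dose-normalized AUC were derived from plasma exposure, with unbound fraction (fu) reported for this species.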

[15] = tested on: Cavia porcellus; assay: (§3) Cardiotoxicity in Dunkin-Hartley guinea pig assessed as free plasma concentration causing effect on QRS interval administered as iv at 3 mg/kg for first 20 mins of infusion followed by 10 mg/kg for second 20 mins of infusion followed by 30 mg/kg for third 20 mins of infusion by LC-MS/MS analysis; format: toxicity, organism-based; details: in vivo
Summary of the method: (§4)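 Anesthetized guinea pigs received 3, 10 and 30 mg/kg iv over three consecutive 20 min periods. MAP, HR and ECG intervals (PR, QRS, RR, QT) recorded continuously. Blood drawn at the end of each period for drug levels. Value is the lowest plasma concentration differing from vehicle-treated animals. Free level uses unbound fraction from rapid equilibrium dialysis of guinea pig plasma.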

[16] = tested on: Pseudomonas aeruginosa; assay: Antibacterial activity against fluoroquinolone/carbapenem-resistant Pseudomonas aeruginosa by CLSI broth microdilution method; format: functional
[17] = Clearance in Wistar rat at 10 mg/kg, iv by LC-MS/MS analysis; format: ADME, organism-based; details: in vivo; summary of the method: as §1
[18] = tested on: Streptococcus pyogenes; assay: Antibacterial activity against Streptococcus pyogenes by CLSI broth microdilution method; format: functional
[19] = Inhibition of wild-type Escherichia coli DNA topoisomerase-4 mediated supercoiled pBR322 DNA relaxation by ethidium bromide based agarose gel electrophoresis
[20] = tested on: Cavia porcellus; assay: as §3, with “mean arterial pressure” for “QRS interval”; format: toxicity, organism-based; details: in vivo; summary of the method: as §4
[21] = tested on: Cavia porcellus; assay: Cardiotoxicity in Dunkin-Hartley guinea pig assessed as free plasma concentration causing effect on QT interval administered as iv at 3 mg/kg for first 20 mins of infusion followed by 10 mg/kg for second 20 mins of infusion followed by 30 mg/kg for third 20 mins of infusion by LC-MS/MS analysis; format: toxicity, organism-based; details: in vivo; summary of the method: as §4
[22] = Cardiotoxicity against human induced pluripotent stem cell-derived cardiomyocytes assessed as total drug concentration causing effect on spontaneous rhythm after 5 to 60 mins by Fluo-4 dye based fluorescence assay; format: toxicity; details: cardiac muscle cell
Summary of the method: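 Spontaneous beating rhythm of human iPSC-derived cardiomyocytes monitored. Reported value is the lowest active concentration, free or total. Free/total conversion corrected for 20% serum in the test solution.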

[23] = target: T1, hERG (KCNH2); assay: Inhibition of human ERG assessed as reduction of K+ current at 30 uM
Summary of the method: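 hERG K+ channel current reduction measured at 30 μM compound concentration.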

[24] = tested on: Rattus norvegicus; assay: Dose normalized unbound AUC in Wistar rat at 10 mg/kg, iv by LC-MS/MS analysis; format: ADME, organism-based; details: in vivo; summary of the method: as §1
[25] = tested on: Serratia marcescens; assay: Antibacterial activity against Serratia marcescens by CLSI broth microdilution method; format: functional
[26] = tested on: Streptococcus pneumoniae; assay: Antibacterial activity against Streptococcus pneumoniae by CLSI broth microdilution method; format: functional
[27] = Inhibition of wild-type Escherichia coli DNA gyrase supercoiling activity using relaxed pBR322 DNA as substrate by ethidium bromide based agarose gel electrophoresis
[28] = tested on: Klebsiella pneumoniae; assay: Antibacterial activity against Klebsiella pneumoniae by CLSI broth microdilution method; format: functional
[29] = Volume of distribution at steady state in dog at 1 mg/kg, iv by LC-MS/MS analysis; format: ADME, organism-based, Canis lupus familiaris; details: in vivo, read-out: Vdss
Summary of the method: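 Dogs received a single intravenous dose of 1 mg/kg. Clearance, Vdss, terminal half-life and dose-normalized AUC were calculated from plasma concentration data.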

[30] = Inhibition of wild-type Acinetobacter baumannii DNA topoisomerase-4 mediated supercoiled pBR322 DNA relaxation by ethidium bromide based agarose gel electrophoresis
[31] = tested on: Acinetobacter baumannii; assay: Antibacterial activity against fluoroquinolone-resistant Acinetobacter baumannii T6474 by CLSI broth microdilution method; format: functional
[32] = tested on: Staphylococcus aureus; assay: Antibacterial activity against Staphylococcus aureus by CLSI broth microdilution method; format: functional
[33] = tested on: Cavia porcellus; assay: Cardiotoxicity in Dunkin-Hartley guinea pig assessed as free plasma concentration causing effect on PR interval administered as iv at 3 mg/kg for first 20 mins of infusion followed by 10 mg/kg for second 20 mins of infusion followed by 30 mg/kg for third 20 mins of infusion by LC-MS/MS analysis; format: toxicity, organism-based; details: in vivo; summary of the method: as §4
[34] = Inhibition of wild-type Pseudomonas aeruginosa DNA gyrase supercoiling activity using relaxed pBR322 DNA as substrate by ethidium bromide based agarose gel electrophoresis
[35] = tested on: Pseudomonas aeruginosa; assay: Antibacterial activity against Pseudomonas aeruginosa ATCC 27853 by CLSI broth microdilution method; format: functional
[36] = tested on: Cavia porcellus; assay: Cardiotoxicity in Dunkin-Hartley guinea pig assessed as free plasma concentration causing effect on heart rate administered as iv at 3 mg/kg for first 20 mins of infusion followed by 10 mg/kg for second 20 mins of infusion followed by 30 mg/kg for third 20 mins of infusion by LC-MS/MS analysis; format: toxicity, organism-based; details: in vivo; summary of the method: as §4
[37] = tested on: Rattus norvegicus; assay: Dose normalized AUC in Wistar rat at 10 mg/kg, iv by LC-MS/MS analysis; format: ADME, organism-based; details: in vivo; summary of the method: as §1

T1 sequence (Q12809 whole entry): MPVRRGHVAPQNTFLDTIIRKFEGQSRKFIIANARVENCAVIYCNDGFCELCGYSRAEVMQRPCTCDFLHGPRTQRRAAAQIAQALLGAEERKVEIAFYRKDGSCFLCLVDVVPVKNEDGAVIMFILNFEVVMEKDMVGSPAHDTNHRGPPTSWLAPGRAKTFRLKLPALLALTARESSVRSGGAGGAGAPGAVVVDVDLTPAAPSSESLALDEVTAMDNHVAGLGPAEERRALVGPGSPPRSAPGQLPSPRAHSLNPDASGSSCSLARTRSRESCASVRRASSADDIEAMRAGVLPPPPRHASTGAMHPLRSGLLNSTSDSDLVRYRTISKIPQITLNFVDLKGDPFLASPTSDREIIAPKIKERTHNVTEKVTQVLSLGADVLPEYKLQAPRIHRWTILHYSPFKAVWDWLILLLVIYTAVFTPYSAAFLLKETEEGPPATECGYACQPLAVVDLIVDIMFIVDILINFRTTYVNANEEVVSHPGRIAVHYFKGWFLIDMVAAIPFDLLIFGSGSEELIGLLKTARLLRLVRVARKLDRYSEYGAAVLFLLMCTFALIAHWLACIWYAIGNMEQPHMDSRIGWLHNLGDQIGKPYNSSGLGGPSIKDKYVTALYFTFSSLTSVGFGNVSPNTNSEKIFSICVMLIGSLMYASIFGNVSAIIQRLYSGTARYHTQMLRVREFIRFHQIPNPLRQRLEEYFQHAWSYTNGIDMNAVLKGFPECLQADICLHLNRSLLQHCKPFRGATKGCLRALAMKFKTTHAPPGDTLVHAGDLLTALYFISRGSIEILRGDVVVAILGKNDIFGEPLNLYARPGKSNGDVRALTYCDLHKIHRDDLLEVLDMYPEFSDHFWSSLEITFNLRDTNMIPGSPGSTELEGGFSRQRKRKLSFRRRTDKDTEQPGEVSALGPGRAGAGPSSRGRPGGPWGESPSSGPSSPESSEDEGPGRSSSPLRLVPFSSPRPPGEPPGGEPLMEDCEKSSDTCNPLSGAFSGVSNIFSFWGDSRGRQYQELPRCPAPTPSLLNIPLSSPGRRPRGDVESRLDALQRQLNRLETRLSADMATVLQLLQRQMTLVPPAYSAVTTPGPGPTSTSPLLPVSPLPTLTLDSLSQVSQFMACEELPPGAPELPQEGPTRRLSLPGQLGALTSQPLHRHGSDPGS
Chain of Voltage-gated inwardly rectifying potassium channel KCNH2 (Q12809 whole entry): as above

Compound | half-life [1] | MIC [2] | IC50 [3] | MIC [4] | fraction unbound [5] | IC50 [6] | IC20 [7] | MIC [8] | fraction unbound at 20 min [9] | half-life [10] | MIC [11] | MIC [12] | logD [13] | Vd [14] | Cp(f) [15] | MIC [16] | clearance [17] | MIC [18] | IC50 [19] | Cp(f) [20] | other results
COc1ccc2ccc(=O)n(C[C@H](N)[C@@H]3CC[C@@H](NCc4ccc5c(n4)NC(=O)CO5)CO3)c2n1 | 9.1 h | 2 to 16 µg/mL (≈ 4.16 to 33.3 µM) | 0.125 µM | 1 to 16 µg/mL (≈ 2.08 to 33.3 µM) | 0.236 | 52 µM | 13 µM | 4 µg/mL (≈ 8.32 µM) | 0.54 | 1.3 h | 0.25 µg/mL (≈ 0.52 µM) | 0.5 to 2 µg/mL (≈ 1.04 to 4.16 µM) | 0.3 | 21 L/kg | 2700 nM | 1 to 2 µg/mL (≈ 2.08 to 4.16 µM) | 110 mL/min/kg | ≤ 0.03 µg/mL | 0.03 µM | 28000 nM | Cp(f) [21]: 2700 nM; Drug uptake [22]: 0.31 to 0.93 µM; inhibition at 30 µM [23]: 37%; fAUC/dose [24]: 34 µg·h/mL; MIC [25]: 8 to 16 µg/mL (≈ 16.6 to 33.3 µM); MIC [26]: 0.25 to 8 µg/mL (≈ 0.52 to 16.6 µM); IC50 [27]: 0.125 µM; MIC [28]: 8 to 16 µg/mL (≈ 16.6 to 33.3 µM); Vd [29]: 2.5 L/kg; IC50 [30]: 0.125 µM; MIC [31]: 1 µg/mL (≈ 2.08 µM); MIC [32]: 0.25 to 2 µg/mL (≈ 0.52 to 4.16 µM); Cp(f) [33]: 2700 nM; IC50 [34]: 0.125 µM; MIC [35]: 1 µg/mL (≈ 2.08 µM); Cp(f) [36]: 11000 nM; AUC/dose [37]: 145 µg·h/mL
COc1ccc2ncc(F)c(C[C@H](N)[C@@H]3CC[C@@H](NCc4ccc5c(n4)NC(=O)CO5)CO3)c2n1 | 8.8 h | 0.25 to 4 µg/mL (≈ 0.518 to 8.29 µM) | 0.125 µM | 0.063 to 0.5 µg/mL (≈ 0.131 to 1.04 µM) | 0.15 | 5 µM | 1.2 µM | 2 µg/mL (≈ 4.14 µM) | 0.33 | 2.9 h | 0.03 µg/mL (≈ 0.0622 µM) | 0.125 to 0.5 µg/mL (≈ 0.259 to 1.04 µM) | 0.9 | 25 L/kg | 1800 nM | 1 to 2 µg/mL (≈ 2.07 to 4.14 µM) | 86 mL/min/kg | ≤ 0.03 µg/mL | 0.03 µM | 1800 nM | Cp(f) [21]: 530 nM; Drug uptake [22]: 0.5 µM; inhibition at 30 µM [23]: 86%; fAUC/dose [24]: 29 µg·h/mL; MIC [25]: 1 to 8 µg/mL (≈ 2.07 to 16.6 µM); MIC [26]: 0.125 to 2 µg/mL (≈ 0.259 to 4.14 µM); IC50 [27]: 0.125 µM; MIC [28]: 1 to 4 µg/mL (≈ 2.07 to 8.29 µM); Vd [29]: 61 L/kg; IC50 [30]: 0.125 µM; MIC [31]: 0.125 µg/mL (≈ 0.259 µM); MIC [32]: 0.125 to 0.5 µg/mL (≈ 0.259 to 1.04 µM); Cp(f) [33]: 1800 nM; IC50 [34]: 0.03 µM; MIC [35]: 1 µg/mL (≈ 2.07 µM); Cp(f) [36]: 530 nM; AUC/dose [37]: 194 µg·h/mL
